Test results taken from ChEMBL document CHEMBL3588792, “Selective Acetamidine-Based Nitric Oxide Synthase Inhibitors: Synthesis, Docking, and Biological Studies” (ACS Med Chem Lett, 2015).
Activity calls are given as the source filed them. The rule behind the calls is not given here.

Experiments:
[1] = target: T1, Nitric oxide synthase, inducible (Mus musculus, UniProt P29477); assay: Inhibition of mouse recombinant iNOS using [3H]L-arginine substrate assessed as formation of [3H]L-citruline by liquid scintillation counting analysis
T1 sequence (P29477 whole entry): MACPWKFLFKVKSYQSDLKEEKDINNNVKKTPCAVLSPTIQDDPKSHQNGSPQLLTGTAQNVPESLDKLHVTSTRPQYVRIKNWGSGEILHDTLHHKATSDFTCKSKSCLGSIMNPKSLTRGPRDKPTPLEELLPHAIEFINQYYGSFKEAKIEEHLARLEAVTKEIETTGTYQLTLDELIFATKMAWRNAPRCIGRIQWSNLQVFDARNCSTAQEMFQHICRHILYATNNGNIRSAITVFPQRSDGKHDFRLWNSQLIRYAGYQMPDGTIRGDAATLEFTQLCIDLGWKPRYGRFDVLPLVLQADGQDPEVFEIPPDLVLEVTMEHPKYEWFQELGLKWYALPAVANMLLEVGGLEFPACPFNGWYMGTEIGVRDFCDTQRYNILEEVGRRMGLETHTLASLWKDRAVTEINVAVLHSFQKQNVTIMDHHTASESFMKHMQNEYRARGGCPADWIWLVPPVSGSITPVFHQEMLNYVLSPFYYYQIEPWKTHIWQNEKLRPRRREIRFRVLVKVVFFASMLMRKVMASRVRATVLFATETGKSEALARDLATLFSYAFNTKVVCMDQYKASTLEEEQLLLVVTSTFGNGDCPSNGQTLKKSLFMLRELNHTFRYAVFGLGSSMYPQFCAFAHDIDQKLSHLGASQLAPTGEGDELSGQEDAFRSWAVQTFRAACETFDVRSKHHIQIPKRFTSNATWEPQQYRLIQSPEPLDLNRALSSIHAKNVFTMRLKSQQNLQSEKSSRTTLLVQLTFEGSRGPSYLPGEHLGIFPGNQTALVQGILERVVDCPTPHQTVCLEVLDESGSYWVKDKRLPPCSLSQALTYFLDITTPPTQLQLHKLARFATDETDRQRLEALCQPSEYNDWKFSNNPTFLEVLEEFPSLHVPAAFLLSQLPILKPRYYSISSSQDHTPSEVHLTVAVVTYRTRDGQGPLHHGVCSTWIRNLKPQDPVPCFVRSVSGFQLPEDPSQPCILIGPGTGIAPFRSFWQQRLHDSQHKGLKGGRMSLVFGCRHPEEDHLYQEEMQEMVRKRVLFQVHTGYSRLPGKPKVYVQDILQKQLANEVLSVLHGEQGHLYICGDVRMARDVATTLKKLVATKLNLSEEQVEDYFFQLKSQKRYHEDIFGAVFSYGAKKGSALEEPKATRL
Summary of the method: (§1)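 Recombinant enzyme inhibition was read as [3H]L-citrulline formed from [3H]L-arginine. Each inhibitor was tested at seven concentrations in triplicate, with IC50 given as mean ± SD. Selectivity is the eNOS IC50 divided by the iNOS IC50.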

Nitric oxide synthase 3 = target: T2, Nitric oxide synthase 3 (Bos taurus, UniProt P29473); assay: Inhibition of bovine recombinant eNOS using [3H]L-arginine substrate assessed as formation of [3H]L-citruline by liquid scintillation counting analysis; summary of the method: as §1
T2 sequence (P29473 whole entry): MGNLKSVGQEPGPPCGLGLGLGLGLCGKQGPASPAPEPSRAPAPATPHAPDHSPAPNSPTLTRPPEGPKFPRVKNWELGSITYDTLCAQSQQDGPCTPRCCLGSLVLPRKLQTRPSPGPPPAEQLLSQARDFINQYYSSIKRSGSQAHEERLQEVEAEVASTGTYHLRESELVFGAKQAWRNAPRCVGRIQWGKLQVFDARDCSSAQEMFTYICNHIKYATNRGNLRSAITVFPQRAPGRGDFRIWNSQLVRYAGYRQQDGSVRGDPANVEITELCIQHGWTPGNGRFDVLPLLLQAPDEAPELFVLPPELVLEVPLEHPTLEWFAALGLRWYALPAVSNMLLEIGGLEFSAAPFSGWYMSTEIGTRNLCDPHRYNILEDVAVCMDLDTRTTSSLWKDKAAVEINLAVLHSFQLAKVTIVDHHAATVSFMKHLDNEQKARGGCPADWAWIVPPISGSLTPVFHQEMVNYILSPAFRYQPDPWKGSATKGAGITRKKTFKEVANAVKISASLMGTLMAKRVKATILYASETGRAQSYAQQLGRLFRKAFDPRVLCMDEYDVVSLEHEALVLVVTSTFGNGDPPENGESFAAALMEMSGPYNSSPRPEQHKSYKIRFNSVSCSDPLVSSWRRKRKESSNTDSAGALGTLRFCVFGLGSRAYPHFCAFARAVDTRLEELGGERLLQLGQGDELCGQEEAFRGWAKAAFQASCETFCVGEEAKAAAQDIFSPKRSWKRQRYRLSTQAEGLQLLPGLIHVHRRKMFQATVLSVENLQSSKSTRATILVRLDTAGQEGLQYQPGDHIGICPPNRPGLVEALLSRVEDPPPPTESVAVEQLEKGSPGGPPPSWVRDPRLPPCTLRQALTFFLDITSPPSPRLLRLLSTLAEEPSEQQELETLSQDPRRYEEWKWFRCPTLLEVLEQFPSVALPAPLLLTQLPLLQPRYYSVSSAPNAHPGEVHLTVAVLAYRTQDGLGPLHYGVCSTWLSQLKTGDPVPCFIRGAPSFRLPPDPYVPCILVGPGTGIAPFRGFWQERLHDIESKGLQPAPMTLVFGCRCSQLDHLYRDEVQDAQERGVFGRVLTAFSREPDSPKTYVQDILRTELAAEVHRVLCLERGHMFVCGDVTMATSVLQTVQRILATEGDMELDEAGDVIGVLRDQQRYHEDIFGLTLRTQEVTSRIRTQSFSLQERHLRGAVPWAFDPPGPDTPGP

[2] = Selectivity ratio of IC50 for bovine recombinant eNOS to IC50 for mouse recombinant iNOS
Rattus norvegicus [3] = organism: Rattus norvegicus; assay: Reduction of Ach-mediated NO-dependent precontracted Sprague-Dawley rat mesenteric vascular artery vasorelaxation measured at 100 uM/30 mins preincubation; type: functional, organism-based
Summary of the method: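 Isolated SD rat mesenteric arteries precontracted with 10 μM NA to about 80% of maximal vasoconstriction. Preincubation 30 min at 100 μM, then dose-response to ACh (0.01–3 μM/30 s) for NO-dependent (eNOS-mediated) vasorelaxation, compared with control curve. Mean ± SEM of duplicates, four independent experiments; two-way repeated-measures ANOVA.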

Rattus norvegicus [4] = organism: Rattus norvegicus; assay: Reduction of Ach-mediated NO-dependent precontracted Sprague-Dawley rat mesenteric vascular artery vasorelaxation measured at 0.43 uM/30 mins preincubation; type: functional, organism-based
Summary of the method: (§2)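 Mesenteric arteries were isolated from SD rats and precontracted to ~80% of maximal constriction with 10 μM NA. The inhibitor was preincubated for 30 min, then ACh dose-response curves were run (0.01–3 μM/30 s) against control, followed by L-NAME (100 μM). Data are mean ± SEM of duplicates from four independent experiments, analysed by two-way repeated-measures ANOVA.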

Rattus norvegicus [5] = organism: Rattus norvegicus; assay: Reduction of Ach-mediated NO-dependent precontracted Sprague-Dawley rat mesenteric vascular artery vasorelaxation measured up to 0.7 uM/30 mins preincubation; type: functional, organism-based; summary of the method: as §2
Rattus norvegicus [6] = organism: Rattus norvegicus; assay: Reduction of Ach-mediated NO-dependent precontracted Sprague-Dawley rat mesenteric vascular artery vasorelaxation measured at 0.85 uM/30 mins preincubation; type: functional, organism-based; summary of the method: as §2
Rattus norvegicus [7] = organism: Rattus norvegicus; assay: Reduction of Ach-mediated NO-dependent precontracted Sprague-Dawley rat mesenteric vascular artery vasorelaxation measured at 1 to 1.2 uM/30 mins preincubation; type: functional, organism-based; summary of the method: as §2
Rattus norvegicus [8] = organism: Rattus norvegicus; assay: Induction of NA-induced LPS-treated Sprague-Dawley rat mesenteric vascular artery vasoconstriction effect measured at 0.43 uM/30 mins preincubation; type: functional, organism-based
Summary of the method: (§3)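 Mesenteric arteries came from SD rats injected with LPS. NA dose-response curves (10 nM–10 μM) were recorded before and after 30 min preincubation with inhibitor. Read-outs were peak perfusion pressure (mmHg) and duration as AUC (mmHg × sec). Data are mean ± SEM of duplicates from four independent experiments.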

Rattus norvegicus [9] = organism: Rattus norvegicus; assay: Induction of NA-induced LPS-treated Sprague-Dawley rat mesenteric vascular artery vasoconstriction effect measured at 1 uM/30 mins preincubation; type: functional, organism-based; summary of the method: as §3
Rattus norvegicus [10] = organism: Rattus norvegicus; assay: Induction of NA-induced LPS-treated Sprague-Dawley rat mesenteric vascular artery vasoconstriction effect measured at 100 uM/30 mins preincubation; type: functional, organism-based; summary of the method: as §3
Rattus norvegicus [11] = organism: Rattus norvegicus; assay: Induction of NA-induced LPS-treated Sprague-Dawley rat mesenteric vascular artery vasoconstriction effect measured at 0.43 uM/30 mins preincubation relative to basal level; type: functional, organism-based; summary of the method: as §3
Rattus norvegicus [12] = organism: Rattus norvegicus; assay: Reduction of Ach-mediated NO-dependent precontracted Sprague-Dawley rat mesenteric vascular artery vasorelaxation measured at 1 uM/30 mins preincubation; type: functional, organism-based; summary of the method: as §2
Rattus norvegicus [13] = organism: Rattus norvegicus; assay: Induction of NA-induced LPS-treated Sprague-Dawley rat mesenteric vascular artery vasoconstriction effect measured at 1 uM/30 mins preincubation relative to basal level; type: functional, organism-based; summary of the method: as §3
Rattus norvegicus [14] = organism: Rattus norvegicus; assay: Induction of NA-induced LPS-treated Sprague-Dawley rat mesenteric vascular artery vasoconstriction effect measured at 100 uM/30 mins preincubation relative to basal level; type: functional, organism-based

SMILES	IC50 [1]	IC50 (Nitric oxide synthase 3)	Ratio IC50 [2]	other results
CC(=N)NCc1cccc(CNC(=O)CCN)c1	> 10 µM	–	–	–
CC(=N)NCc1cccc(CN(Cc2ccc([N+](=O)[O-])cc2)Cc2ccc([N+](=O)[O-])cc2)c1	0.5 µM	100 µM	200	–
CC(=N)NCc1cccc(CNC(=O)c2ccc(C(=O)O)cc2)c1	0.165 µM	90.8 µM	550	–
CC(=N)NCc1cccc(CNC(=O)CC(=O)O)c1	> 10 µM	–	–	–
CC(=N)NCc1cccc(CNC(=O)CN)c1	> 10 µM	–	–	–
COC(=O)[C@@H](N)CCCNC(=N)N[N+](=O)[O-]	–	–	–	inhibition (Rattus norvegicus [3]): Active; Activity (Rattus norvegicus [14]): Active

Continued, in another order:

IC50 [1]	IC50 (Nitric oxide synthase 3)	Ratio IC50 [2]	SMILES	other results
0.1 µM	30 µM	300	CC(=N)NCc1cccc(CNCc2ccccc2[N+](=O)[O-])c1	–
0.428 µM	> 1000 µM	> 2300	CC(=N)NCc1cccc(CNC(=O)CCC(=O)O)c1	inhibition (Rattus norvegicus [3]): inactive; inhibition (Rattus norvegicus [4]): inactive; inhibition (Rattus norvegicus [5]): inactive; Activity (Rattus norvegicus [6]): Active; Activity (Rattus norvegicus [7]): Active; Activity (Rattus norvegicus [8]): Active; Activity (Rattus norvegicus [9]): Active; Activity (Rattus norvegicus [10]): Active; Activity (Rattus norvegicus [11]): Active
0.1 µM	–	–	CC(=N)NCc1cccc(CN)c1 [1400W]	inhibition (Rattus norvegicus [12]): inactive; Activity (Rattus norvegicus [13]): Active
> 10 µM	–	–	CC(=N)NCc1cccc(CNC(=O)CCCN)c1	–
